Source: ChEMBL document CHEMBL4308833, “A Thieno[2,3- d]pyrimidine Scaffold Is a Novel Negative Allosteric Modulator of the Dopamine D2 Receptor” (J Med Chem, 2018)

Columns and labels:
[1] = biological target: D(2) dopamine receptor (Homo sapiens) (UniProt P14416); test: (§1) Negative allosteric modulation of recombinant human D2L receptor expressed in Flp-In CHO cells assessed as inhibition of dopamine-induced reduction in forskolin stimulated cAMP accumulation by measuring co-operativity factor preincubated for 30 mins followed by forskolin stimulation and measured after 30 mins by BRET assay; format: functional, cell-based
[2] = biological target: D(2) dopamine receptor (Homo sapiens) (UniProt P14416); test: as §1, with “modulation of dopamine efficacy” for “co-operativity factor”; format: functional, cell-based
[3] = biological target: D(2) dopamine receptor (Homo sapiens) (UniProt P14416); test: Displacement of [3H]Raclopride from recombinant human D2L receptor expressed in Flp-In CHO cell membranes after 2 to 3 hrs by microbeta counting method
Outline: (§2)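 hD2LR FlpIn CHO membrane homogenate (15 µg protein) was co-incubated with 0.5 nM [3H]raclopride and test compound at 10^-3 to 10^-7 M (half-log dilutions from DMSO stock, in duplicate). Incubation was 2-3 h at 25 °C in HEPES buffer, pH 7.4. Nonspecific binding was defined with 10 µM haloperidol. Filtration was followed by scintillation counting. KB and cooperativity α were obtained from an allosteric ternary complex model.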

[4] = biological target: D(3) dopamine receptor (Homo sapiens) (UniProt P35462); test: Displacement of [3H]Raclopride from recombinant D3 receptor (unknown origin) expressed in Flp-In CHO cell membranes assessed as co-operativity factor after 2 to 3 hrs by microbeta counting method
Outline: (§3)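 In FlpIn CHO membranes expressing hD3R, compound was tested for displacement of [3H]raclopride in equilibrium binding. Competition curves were fitted with an allosteric ternary complex model to give KB and the net cooperativity factor with [3H]raclopride. Data are at least three independent experiments in duplicate.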

[5] = biological target: D(2) dopamine receptor (Homo sapiens) (UniProt P14416); test: Allosteric modulation of recombinant human D2L receptor expressed in Flp-In CHO cell membranes assessed as dissociation half life for [3H]Raclopride at 100 uM in presence of haloperidol after 2 to 3 hrs by microbeta counting method (reference value: 34.2 min); format: cell-based
Outline: (§4)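 Membranes from FlpIn CHO cells stably expressing hD2LR were incubated with 0.5 nM [3H]raclopride for 60 min in HEPES/NaCl/MgCl2/EGTA/EDTA buffer, pH 7.4, at 25 °C. Dissociation was then started by adding 10 µM haloperidol, with or without modulator. Bound radioactivity was collected by filtration and scintillation counting. Curves were fitted for koff, and t1/2 = 0.6931/koff.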

[6] = species: Homo sapiens; test: Selectivity ratio of Kb for recombinant D3 receptor (unknown origin) expressed in Flp-In CHO cell membranes to Kb for recombinant human D2L receptor expressed in Flp-In CHO cell membranes; format: cell-based
[7] = biological target: D(2) dopamine receptor (Homo sapiens) (UniProt P14416); test: Allosteric modulation of recombinant human D2L receptor expressed in Flp-In CHO cell membranes assessed as dissociation of [3H]Raclopride at 100 uM in presence of haloperidol after 2 to 3 hrs by microbeta counting method (reference value: 0.02 +/- 0.004 /min); format: cell-based; outline: as §4
[8] = biological target: D(3) dopamine receptor (Homo sapiens) (UniProt P35462); test: Displacement of [3H]Raclopride from recombinant D3 receptor (unknown origin) expressed in Flp-In CHO cell membranes after 2 to 3 hrs by microbeta counting method; outline: as §3
[9] = biological target: D(2) dopamine receptor (Homo sapiens) (UniProt P14416); test: Negative allosteric modulation of recombinant human D2L receptor expressed in Flp-In CHO cells assessed as inhibition of dopamine-induced reduction in forskolin stimulated cAMP accumulation preincubated for 30 mins followed by forskolin stimulation and measured after 30 mins by BRET assay; format: functional, cell-based
[10] = biological target: D(2) dopamine receptor (Homo sapiens) (UniProt P14416); test: Displacement of [3H]Raclopride from recombinant human D2L receptor expressed in Flp-In CHO cell membranes assessed as co-operativity factor after 2 to 3 hrs by microbeta counting method; outline: as §2
[11] = biological target: D(2) dopamine receptor (Homo sapiens) (UniProt P14416); test: Allosteric modulation of recombinant human D2L receptor expressed in Flp-In CHO cell membranes assessed as dissociation of [3H]Raclopride in presence of haloperidol after 2 to 3 hrs by microbeta counting method (reference value: 0.014 +/- 0.001 /min); format: cell-based; outline: as §4
[12] = biological target: D(2) dopamine receptor (Homo sapiens) (UniProt P14416); test: Allosteric modulation of recombinant human D2L receptor expressed in Flp-In CHO cell membranes assessed as dissociation half life for [3H]Raclopride in presence of haloperidol after 2 to 3 hrs by microbeta counting method (reference value: 49.2 min); format: cell-based; outline: as §4

Chain of D(3) dopamine receptor (Homo sapiens) (P35462 whole entry): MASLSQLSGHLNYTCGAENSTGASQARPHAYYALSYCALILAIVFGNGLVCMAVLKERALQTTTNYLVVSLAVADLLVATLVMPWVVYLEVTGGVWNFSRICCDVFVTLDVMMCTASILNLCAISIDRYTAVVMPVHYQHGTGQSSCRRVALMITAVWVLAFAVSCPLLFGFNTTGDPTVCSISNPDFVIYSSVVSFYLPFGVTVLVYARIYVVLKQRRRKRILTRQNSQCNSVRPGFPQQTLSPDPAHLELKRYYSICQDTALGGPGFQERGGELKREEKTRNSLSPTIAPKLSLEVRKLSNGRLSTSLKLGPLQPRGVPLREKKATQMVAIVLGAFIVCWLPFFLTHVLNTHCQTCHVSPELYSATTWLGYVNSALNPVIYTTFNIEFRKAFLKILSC
Chain of D(2) dopamine receptor (Homo sapiens) (P14416 whole entry): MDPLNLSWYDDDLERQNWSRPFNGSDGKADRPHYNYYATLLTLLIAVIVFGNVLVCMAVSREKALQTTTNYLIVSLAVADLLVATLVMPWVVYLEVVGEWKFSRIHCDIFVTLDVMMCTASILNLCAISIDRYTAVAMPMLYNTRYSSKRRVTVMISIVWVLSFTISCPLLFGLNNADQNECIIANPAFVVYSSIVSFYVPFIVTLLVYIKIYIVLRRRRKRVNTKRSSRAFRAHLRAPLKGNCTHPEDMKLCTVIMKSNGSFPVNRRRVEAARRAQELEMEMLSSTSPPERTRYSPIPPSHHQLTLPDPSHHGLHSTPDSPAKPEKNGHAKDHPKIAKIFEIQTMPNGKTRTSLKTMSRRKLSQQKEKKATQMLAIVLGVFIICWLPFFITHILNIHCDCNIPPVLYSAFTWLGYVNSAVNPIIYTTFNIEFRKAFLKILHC

| log(activity) [1] | Activity [2] | log(activity) [2] | Kb [3] | pKb [3] | Activity [4] | log(activity) [4] | T1/2 [5] | K [7] | Kb [8] | pKb [8] | Kb [9] | pKb [9] | Activity [1] | Activity [10] | log(activity) [10] | K [11] | T1/2 [12] | Compound | Selectivity ratio [6] |
| --- | --- | --- | --- | --- | --- | --- | --- | --- | --- | --- | --- | --- | --- | --- | --- | --- | --- | --- | --- |
| 0 | 0.28 | -0.55 | 16.6 µM | 4.78 | 0.39 | -0.4 | 18.1 min | 0.038 min⁻¹ | 300 nM | 6.54 | 3870 nM | 5.41 | – | – | – | – | – | FC(F)(F)c1cccc(Nc2nc(CN3CCOCC3)nc3sc4c(c23)CCCC4)c1 | 57 |
| -0.17 | 0.08 | -1.1 | 6 µM | 5.22 | – | – | – | – | – | 3.85 | 662 nM | 6.18 | 0.68 | 0.23 | -0.64 | 0.038 min⁻¹ | 18.2 min | CCN(CC)c1nc(CN2CCOCC2)nc2sc3c(c12)CCCC3 | 23 |
